These results are taken from ChEMBL document CHEMBL3414568, “Synthesis and antiproliferative activity of 3-(2-chloroethyl)-5-methyl-6-phenyl-8-(trifluoromethyl)-5,6-dihydropyrazolo[3,4-f][1,2,3,5]tetrazepin-4-(3H)-one” (Eur J Med Chem, 2015).

A word on the GI50: it is the concentration that inhibits growth by half. As usually defined, the AC50 is the concentration at which the activity in the assay is half-maximal. By IC50 is commonly meant the concentration at which inhibition is half-maximal. A lower IC50 goes with greater potency in that assay.

Assay [1] in a line: Cytotoxicity against human HL60 cells assessed as growth inhibition after 48 hrs by trypan blue staining-based hemocytometric analysis. The format is functional. The following applies: HL-60, 48 h. In outline:
(§1)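 2 × 10⁵ cells per well in 1 mL complete medium treated with various concentrations from freshly prepared DMSO solution (DMSO ≤0.3% v/v final). After 48 h, trypan blue staining and hemocytometer counting of viable cells, expressed as percentage of control proliferation.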

For another assay, the system named is HL-60. The experiment in a line: Induction of apoptosis in human HL60 cells after 48 hrs by acridine orange/ethidium bromide staining-based fluorescence microscopic analysis. The format is functional, cell-based. The following applies: HL-60, 48 h. The essentials:
(§2)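 After 48 h exposure to various concentrations, 2 × 10⁵ cells centrifuged (300 × g) and resuspended in acridine orange/ethidium bromide dye mixture. Examined under oil immersion, 100× objective, by fluorescence microscopy. Live cells take up acridine orange (green) and exclude ethidium bromide (red); apoptotic and necrotic cells scored morphologically.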

Assay [2] can be described thus: Cytotoxicity against human HL60R cells expressing p-glycoprotein assessed as growth inhibition after 48 hrs by trypan blue staining-based hemocytometric analysis. Format: functional. The essentials:
as §1

Assay [3] in a line: Induction of apoptosis in human HL60R cells expressing p-glycoprotein after 48 hrs by acridine orange/ethidium bromide staining-based fluorescence microscopic analysis. Format: functional, cell-based. The essentials: as §2
In assay [4] the test system is K562. Put plainly: Cytotoxicity against human K562 cells expressing Bcr-Abl assessed as growth inhibition after 48 hrs by trypan blue staining-based hemocytometric analysis. Format: functional. Conditions: K562, 48 h. The essentials:
as §1

The test system of assay [5] is K562. The experiment in a line: Induction of apoptosis in human K562 cells expressing Bcr-Abl after 48 hrs by acridine orange/ethidium bromide staining-based fluorescence microscopic analysis. The format is functional, cell-based. The following applies: K562, 48 h. In outline:
as §2

Assay [6] has as its system HepG2. Put plainly: Cytotoxicity against human HepG2 cells assessed as growth inhibition after 48 hrs by trypan blue staining-based hemocytometric analysis. Conditions: HepG2, 48 h. The format is functional. In outline: as §1
The test system of assay [7] is HepG2. The experiment in a line: Induction of apoptosis in human HepG2 cells after 48 hrs by acridine orange/ethidium bromide staining-based fluorescence microscopic analysis. The following applies: HepG2, 48 h. Format: functional, cell-based. In outline:
as §2

In the next assay the test system is WiDr. Put plainly: Cytotoxicity against human WiDr cells overexpressing MGMT after 48 hrs by trypan blue staining-based hemocytometric analysis. The format is functional, cell-based. In outline: as §1
The test system of assay [8] is K562. Put plainly: Cell cycle arrest in human K562 cells expressing Bcr-Abl assessed as accumulation at G0-G1 phase at 30 uM after 24 hrs by propidium iodide staining-based flow cytometry (reference value: 44.65 +/- 6.8%). The format is functional. In outline:
(§3)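 K562 cells cultured with or without 30 µM compound for 24 h and 48 h. Cells washed once in ice-cold PBS, resuspended at 10⁶/mL in hypotonic propidium iodide solution with nonidet P-40 0.03% (v/v) in 0.1% sodium citrate, 30 min incubation, flow cytometry single-parameter DNA histograms. G0-G1/S/G2-M % calculated on cycling cells only; subG0-G1 % on total cell number.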
In general terms: Flow cytometry measures light scatter and fluorescence of single cells or particles in a stream.

In assay [9] the test system is K562. The experiment in a line: Cell cycle arrest in human K562 cells expressing Bcr-Abl assessed as accumulation at G0-G1 phase at 30 uM after 48 hrs by propidium iodide staining-based flow cytometry (reference value: 44.65 +/- 6.8%). Format: functional. The essentials: as §3
The subject of assay [10] is K562. Put plainly: Cell cycle arrest in human K562 cells expressing Bcr-Abl assessed as accumulation at S phase at 30 uM after 24 hrs by propidium iodide staining-based flow cytometry (reference value: 43.19 +/- 7%). The format is functional. The essentials: as §3
Assay [11] concerns K562. The experiment in a line: Cell cycle arrest in human K562 cells expressing Bcr-Abl assessed as accumulation at S phase at 30 uM after 48 hrs by propidium iodide staining-based flow cytometry (reference value: 43.19 +/- 7%). Format: functional. In outline:
as §3

The test system of assay [12] is K562. Put plainly: Cell cycle arrest in human K562 cells expressing Bcr-Abl assessed as accumulation at G2-M phase at 30 uM after 24 hrs by propidium iodide staining-based flow cytometry (reference value: 12.16 +/- 2.2%). Format: functional. The essentials: as §3
Assay [13] relates to K562. Put plainly: Cell cycle arrest in human K562 cells expressing Bcr-Abl assessed as accumulation at G2-M phase at 30 uM after 48 hrs by propidium iodide staining-based flow cytometry (reference value: 12.16 +/- 2.2%). Format: functional. The essentials: as §3
For assay [14], the system named is K562. Put plainly: Cell cycle arrest in human K562 cells expressing Bcr-Abl assessed as accumulation at subG0-G1 phase at 30 uM after 24 hrs by propidium iodide staining-based flow cytometry (reference value: 3.21 +/- 0.4%). The format is functional. In outline: as §3
For assay [15], the system named is K562. Put plainly: Cell cycle arrest in human K562 cells expressing Bcr-Abl assessed as accumulation at subG0-G1 phase at 30 uM after 48 hrs by propidium iodide staining-based flow cytometry (reference value: 3.21 +/- 0.4%). The format is functional. The essentials: as §3

SMILES strings stand for the structures.

Take `CN1C(=O)N(CCCl)N=Nc2c(C(F)(F)F)nn(-c3ccccc3)c21`: the GI50 in assay [1] is 9 µM; in assay [2], 14 µM; in the assay on K562 [4] it was 18 µM; in the assay with HepG2 [6] it was 26 µM. Further, the half-maximal activity concentration (AC50) in the assay with HL-60 amounted to 19 µM; in [3] it was 22 µM; in the assay on K562 [5], 37 µM; in the assay with HepG2 [7], 43 µM. This compound also came in with an IC50 with WiDr of 2.3 µM. Further, the Activity is reported as 43.96% with K562 [8]; 40.97% with K562 [9]; 43.59% in the assay on K562 [10]; 44.24% with K562 [11]; 12.45% with K562 [12]; 14.79% in the assay with K562 [13]. In addition, the Activity came to 15% with K562 [14] and 38.35% in the assay on K562 [15].

Turning to `CN1N=Nc2c(C(F)(F)F)nn(-c3ccccc3)c2N(C)C1=O`, the GI50 in assay [1] is 21 µM; in assay [2], 30 µM; in the assay with K562 [4] it was 40 µM. The same compound had an AC50 in assay [3] of 38 µM.

For `COc1cccc2c1C(=O)c1c(O)c3c(c(O)c1C2=O)C[C@@](O)(C(C)=O)C[C@@H]3O[C@H]1C[C@H](N)[C@H](O)[C@H](C)O1` [DAUNORUBICIN], the GI50 was found to be 0.1 µM in [1] and 38 µM in assay [2].

In the case of `COc1cc([C@@H]2c3cc4c(cc3[C@@H](O[C@@H]3O[C@@H]5CO[C@@H](C)O[C@H]5[C@H](O)[C@H]3O)[C@H]3COC(=O)[C@H]23)OCO4)cc(OC)c1O` [ETOPOSIDE], the results for the GI50 in assay [1] and in assay [2] were 0.4 µM and more than 400 µM, respectively.

In the assay on WiDr, `Cn1nnc2c(C(N)=O)ncn2c1=O` [TEMOZOLOMIDE] yielded an IC50 of 1720 µM.
